# From PubChem
# Most compounds without a hit are left out; they make up all but 2.9% or so of the library.
# TRPC4 block: inhibitors of mouse TRPC4 channel; 0.39% of 300,000 active; HEK293 TRPC4beta/mu-opioid, DAMGO-evoked Fluo4 calcium flux; stronger effect = lower value; B-score at 10 µM; Q9QUQ5;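 active = B-score over 3 SD under the library average, no early fluorescence shift, positive overall ratio signal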
#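 Test system – stable TRPC4beta/mu-opioid receptor HEK293 cells · Probe or stimulus – DAMGO, a submaximal dose followed by a maximal one · Dosing – one concentration per compound · Signal – Fluo4 calcium fluorescence by kinetic imaging, 5 s 1 Hz baseline · Evaluation – per-well B score of integrated baseline-normalized Fluo4 ratio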
# TRPC6 inh: inhibitors of mouse TRPC6 channel; HEK293-TRPC6, membrane potential dye, ACh-evoked depolarization; stronger effect = lower value; 1.1% of 310,000 active; B-score at 10 µM; Q61143;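 active = B-score under library mean minus 3 SD, initial fluorescence not abnormally high, positive integrated signal ratio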;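 note: B-score derived from integrated fluorescence ratio over the kinetic read; more negative B-score means stronger inhibition of depolarization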
# TRPC4 agonist: TRPC4 (mouse) channel activation; 0.49% of 310,000 active; B-score at 10 µM; Q9QUQ5; HEK293 TRPC4beta/mu-opioid, Fluo4 calcium fluorescence; stronger effect = higher value;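 active = B-score above 5 SD of library B-scores, and initial fluorescence ratio not above library mean plus 5 SD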;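 note: positive B-score marks a calcium rise read as TRPC4 activation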
#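 system = HEK293 cells stably co-expressing mouse TRPC4beta and mu-opioid receptor | schedule = Fluo4 dye loading 45 min at room temperature, 110 s recording | measure = B-scored integrated calcium fluorescence ratio | signal = Fluo4 calcium-sensitive dye fluorescence, kinetic, 1 Hz baseline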
# Kir21 block: inhibitors of mouse Kir2.1 inward-rectifier potassium channel; P35561; HEK293-Kir2.1, FluxOR thallium flux fluorescence; stronger effect = lower value; B-score at 10 µM; 0.85% of 310,000 active;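 active = fluorescence ratio B-score at or below minus 3 SD of library scores, with starting-brightness B-score within 2 SD, cut at about -4.2 in these data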;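 note: channel flux triggered by added potassium and thallium sulfate stimulus; B-score of peak minus minimum fluorescence over baseline after thallium stimulus; more negative B-score means stronger Kir2.1 block with less thallium influx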
# Target sequence (P35561 whole entry, looked up): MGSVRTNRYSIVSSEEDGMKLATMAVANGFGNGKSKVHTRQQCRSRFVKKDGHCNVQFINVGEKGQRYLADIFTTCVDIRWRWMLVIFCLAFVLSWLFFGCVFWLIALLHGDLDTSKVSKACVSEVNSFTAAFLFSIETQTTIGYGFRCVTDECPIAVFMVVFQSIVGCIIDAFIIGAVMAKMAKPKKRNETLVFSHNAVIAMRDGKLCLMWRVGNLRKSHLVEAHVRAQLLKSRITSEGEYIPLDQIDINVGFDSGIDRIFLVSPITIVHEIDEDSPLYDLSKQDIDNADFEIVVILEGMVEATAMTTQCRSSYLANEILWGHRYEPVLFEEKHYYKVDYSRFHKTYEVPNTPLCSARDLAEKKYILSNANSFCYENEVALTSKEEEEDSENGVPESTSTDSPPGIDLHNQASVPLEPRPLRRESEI
# TRPC6 act: activates the mouse TRPC6 cation channel; 0.13% of 310,000 active; Q61143; HEK293-TRPC6 membrane potential dye fluorescence; stronger effect = higher value; B-score at 10 µM;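 active = B-score of the integrated fluorescence ratio above library mean plus 3 SD, and starting fluorescence ratio within library mean plus 5 SD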;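 note: higher score means more depolarization so channel activation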
# TRPC4 PAM: TRPC4 (mouse) allosteric potentiation; HEK293 TRPC4beta/mu-opioid, DAMGO EC20, Fluo-4 Ca2+ flux; stronger effect = higher value; Q9QUQ5; B-score at 10 µM; 0.42% of 310,000 active;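 active = B-score of calcium response area above 5 SD of library B-scores, with initial fluorescence ratio within 5 SD of library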
# A number is an active result; . = inactive.
SMILES,TRPC4 block,TRPC6 inh,TRPC4 agonist,Kir21 block,TRPC6 act,TRPC4 PAM
C=CCn1cc(CN2CCC(C(=O)Nc3cccc(-c4cccc(Cl)c4)c3)CC2)c(C)n1,.,.,.,.,.,.
O=C(/C(=N/N=C/c1ccc(O)c(O)c1)c1ccccc1)c1ccccc1,.,.,.,-4.78,.,.
Cc1nc(N2CCN(Cc3ccc4c(c3)OCO4)CC2)nc2c1C(=O)CC(c1ccco1)C2 (stereo unspecified),.,.,.,.,.,.
Cn1c(N)c(C(=O)COC(=O)CNS(=O)(=O)c2ccc(Cl)c(Cl)c2)c(=O)n(C)c1=O,-6,.,.,.,.,.
O=C(COC(=O)Cc1c[nH]c2ccccc12)NC1CCCCC1,.,.,.,-7,.,.
CC(=O)NC(CC(=O)NCC(c1ccco1)N(C)C)c1ccccc1 (stereo unspecified),.,.,92,.,.,.
COc1ccc(C(C(=O)NC2CCCCC2)N(C(=O)Cc2c[nH]c3ccccc23)c2ccccc2C)cc1OC (stereo unspecified),.,.,.,.,.,11
NC(=O)C1CCN(Cc2cccc(OCc3ccccc3)c2)CC1,.,.,.,.,.,.
CCOc1ccccc1CN1CCN(Cc2cccc3nonc23)CC1CCO (stereo unspecified),-6,.,.,.,.,.
CCOC(=O)C1=C(C)N=C2SC(C(=O)OC)=CC(=O)N2C1c1ccc(OC)cc1 (stereo unspecified),.,.,.,-5.7,.,.
Cc1ccc(-c2nnc(SCc3nc4ccccc4[nH]3)n2Cc2ccco2)cc1,.,.,.,.,.,.
CCOC(=O)c1c(NC(=O)CCNCc2ccco2)sc2c1CCC2,.,.,.,-17,.,11
O=C(C[n+]1ccccc1)N/N=C/c1cccs1,.,.,.,.,.,.
CN(CC(=O)Nc1sc2c(c1C#N)CCCCC2)Cc1nc2ccccc2c(=O)[nH]1,.,.,.,.,.,16
O=S(=O)(c1ccccc1)C1(C2CC(c3ccccc3)=NO2)CC(O)C1 (stereo unspecified),.,.,.,.,.,.
Cc1ccc(-n2nnnc2C(Cl)c2nnnn2-c2ccc(C)cc2)cc1,.,.,.,-12,.,.
OC(COc1ccc(F)cc1Cl)CN1CCC(Cc2ccccc2)CC1 (stereo unspecified),.,.,.,.,.,.
CC1CCCCC1NC(=O)CN(C)S(=O)(=O)c1cccc2cccnc12 (stereo unspecified),.,.,.,.,.,.
CCC(=O)NC(=S)NNC(=O)c1ccc(OC)cc1,.,.,.,.,.,.
O=[N+]([O-])c1ccc(S(=O)(=O)N2CCC3(CC2)OCCN3S(=O)(=O)c2cccs2)cc1,.,.,.,.,.,.
O=C1CCC(=O)N1c1ccc(NC2CCN(Cc3ccccc3)CC2)c([N+](=O)[O-])c1,.,.,83,.,.,.
COc1ccc(/C=C2/Sc3ccc(C(=O)NCCN4CCCCCC4)cc3NC2=O)cc1,.,.,.,.,.,.
Cc1ccc(SCC(=O)Nc2ccccc2N2CCOCC2)cc1,.,.,.,-12,.,.
CCCCCCC(=O)Nc1c2c(nc3ccccc13)N(C)CC2,.,.,.,.,.,.
Cc1cccc(OCCCCNCc2ccccc2)c1,.,.,.,.,.,.
SMILES,TRPC4 block,TRPC6 inh,TRPC4 agonist,Kir21 block,TRPC6 act,TRPC4 PAM
CCCN1CCC(NC(=O)Nc2ccc(F)cc2F)CC1,.,.,43,.,.,.
OC(CNCc1ccccc1F)COc1cccc2ccccc12 (stereo unspecified),.,.,.,-6.9,.,.
N#CC1=C(N)OC2=C(C(=O)CCC2)C1c1cc2c(cc1Br)OCO2 (stereo unspecified),.,.,.,.,.,.
Cn1ccnc1C1CCCCN1C(=O)c1cc(COc2ccc(F)cc2F)on1 (stereo unspecified),.,.,.,.,.,.
Cn1c(SCc2cccc([N+](=O)[O-])c2)nc2c(c1=O)SCC2,.,.,.,.,.,.
Oc1cccc(CCC2CCCCN2Cc2cn[nH]c2-c2ccc3c(c2)OCO3)c1 (stereo unspecified),.,.,43,.,.,.
